In the M2OR odorant receptor database:

Legend:
Details in all cases: stereoisomer not certain
[1] = target: T1, OR10A3 (Homo sapiens) (UniProt P58181)
T1 sequence (whole entry): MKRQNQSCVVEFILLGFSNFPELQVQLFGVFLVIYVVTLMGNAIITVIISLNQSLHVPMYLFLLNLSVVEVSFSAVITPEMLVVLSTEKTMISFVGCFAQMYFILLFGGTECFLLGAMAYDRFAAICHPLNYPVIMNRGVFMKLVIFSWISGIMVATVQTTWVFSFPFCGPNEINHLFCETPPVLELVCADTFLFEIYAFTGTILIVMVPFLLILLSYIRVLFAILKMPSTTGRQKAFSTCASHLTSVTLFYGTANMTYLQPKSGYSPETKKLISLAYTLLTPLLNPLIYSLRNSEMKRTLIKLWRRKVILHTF
Method in brief: (§1)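 Transient luciferase assays in mammalian cell lines were common, though methods varied by source. The values come from published papers and their supplementary material, with extra details from the original authors when needed. Responsive refers to a measured signal the original authors judged statistically different from baseline, and non-responsive (inactive) to the remainder.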

[2] = target: T2, OR10A4 (Homo sapiens) (UniProt Q9H209)
T2 sequence (whole entry): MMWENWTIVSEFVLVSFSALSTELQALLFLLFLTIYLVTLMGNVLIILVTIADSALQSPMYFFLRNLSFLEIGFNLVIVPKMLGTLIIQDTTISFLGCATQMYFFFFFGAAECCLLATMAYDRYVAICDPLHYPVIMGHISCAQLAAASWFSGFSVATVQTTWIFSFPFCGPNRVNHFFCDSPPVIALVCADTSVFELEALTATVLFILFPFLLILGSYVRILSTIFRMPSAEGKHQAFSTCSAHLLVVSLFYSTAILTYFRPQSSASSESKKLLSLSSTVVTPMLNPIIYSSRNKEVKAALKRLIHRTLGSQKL
Method in brief: as §1

[3] = target: T3, OR10A5 (Homo sapiens) (UniProt Q9H207)
T3 sequence (whole entry): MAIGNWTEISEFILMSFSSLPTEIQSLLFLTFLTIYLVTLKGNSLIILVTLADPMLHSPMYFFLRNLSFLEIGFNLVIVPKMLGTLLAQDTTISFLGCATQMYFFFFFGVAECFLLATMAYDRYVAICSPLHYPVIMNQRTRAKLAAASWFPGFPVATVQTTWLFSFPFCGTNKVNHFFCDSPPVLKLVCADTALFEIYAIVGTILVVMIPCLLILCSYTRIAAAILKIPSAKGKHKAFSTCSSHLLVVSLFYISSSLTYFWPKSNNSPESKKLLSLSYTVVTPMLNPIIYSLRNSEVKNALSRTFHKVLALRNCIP
Method in brief: as §1

[4] = target: T4, OR10A6 (Homo sapiens) (UniProt Q8NH74)
T4 sequence (whole entry): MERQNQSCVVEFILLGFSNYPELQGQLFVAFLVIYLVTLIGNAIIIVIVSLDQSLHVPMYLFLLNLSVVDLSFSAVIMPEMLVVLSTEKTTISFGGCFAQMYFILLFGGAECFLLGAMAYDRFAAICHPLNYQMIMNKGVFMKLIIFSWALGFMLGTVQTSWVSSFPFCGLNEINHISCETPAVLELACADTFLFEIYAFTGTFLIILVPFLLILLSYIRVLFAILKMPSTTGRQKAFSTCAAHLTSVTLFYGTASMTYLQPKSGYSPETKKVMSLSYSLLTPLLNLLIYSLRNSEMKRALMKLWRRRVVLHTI
Method in brief: as §1

[5] = target: T5, OR10A7 (Homo sapiens) (UniProt Q8NGE5)
T5 sequence (whole entry): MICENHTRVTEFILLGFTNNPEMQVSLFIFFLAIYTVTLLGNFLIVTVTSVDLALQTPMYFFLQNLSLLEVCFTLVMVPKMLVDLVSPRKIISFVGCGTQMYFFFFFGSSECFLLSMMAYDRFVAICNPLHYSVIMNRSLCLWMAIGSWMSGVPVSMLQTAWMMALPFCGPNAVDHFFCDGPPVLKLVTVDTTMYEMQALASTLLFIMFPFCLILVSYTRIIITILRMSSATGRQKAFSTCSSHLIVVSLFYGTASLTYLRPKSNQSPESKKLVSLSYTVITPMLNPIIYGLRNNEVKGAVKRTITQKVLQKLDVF
Method in brief: as §1

[6] = target: T6, OR10AD1 (Homo sapiens) (UniProt Q8NGE0)
T6 sequence (whole entry): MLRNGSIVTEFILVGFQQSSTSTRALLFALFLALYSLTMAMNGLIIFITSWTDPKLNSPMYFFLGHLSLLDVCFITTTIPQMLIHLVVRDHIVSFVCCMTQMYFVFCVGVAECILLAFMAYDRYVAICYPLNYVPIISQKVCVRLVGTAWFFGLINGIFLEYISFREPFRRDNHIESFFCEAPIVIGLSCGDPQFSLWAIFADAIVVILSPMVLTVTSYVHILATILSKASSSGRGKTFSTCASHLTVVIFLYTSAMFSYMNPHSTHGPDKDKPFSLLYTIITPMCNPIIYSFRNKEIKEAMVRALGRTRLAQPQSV
Method in brief: as §1

[7] = target: T7, OR10AG1 (Homo sapiens) (UniProt Q8NH19)
T7 sequence (whole entry): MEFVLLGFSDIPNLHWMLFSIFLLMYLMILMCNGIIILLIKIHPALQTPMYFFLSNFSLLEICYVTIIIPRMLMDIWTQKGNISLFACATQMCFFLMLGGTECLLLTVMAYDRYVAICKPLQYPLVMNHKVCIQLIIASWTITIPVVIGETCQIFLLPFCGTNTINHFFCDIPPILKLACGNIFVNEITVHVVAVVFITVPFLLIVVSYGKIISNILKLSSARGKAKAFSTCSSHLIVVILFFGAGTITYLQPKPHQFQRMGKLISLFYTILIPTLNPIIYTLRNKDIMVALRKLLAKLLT
Method in brief: as §1

[8] = target: T8, OR10C1 (Homo sapiens) (UniProt Q96KK4)
T8 sequence (whole entry): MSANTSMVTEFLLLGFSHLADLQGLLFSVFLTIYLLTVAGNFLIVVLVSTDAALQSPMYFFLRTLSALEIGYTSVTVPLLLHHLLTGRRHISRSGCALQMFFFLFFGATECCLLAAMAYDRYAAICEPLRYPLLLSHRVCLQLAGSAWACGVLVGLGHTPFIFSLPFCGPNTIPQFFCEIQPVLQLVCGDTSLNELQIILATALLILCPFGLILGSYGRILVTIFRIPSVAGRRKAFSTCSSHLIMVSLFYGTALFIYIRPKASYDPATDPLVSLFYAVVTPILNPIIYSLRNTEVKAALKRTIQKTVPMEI
Method in brief: as §1

[9] = target: T9, OR10D3 (Homo sapiens) (UniProt Q8NH80)
T9 sequence (whole entry): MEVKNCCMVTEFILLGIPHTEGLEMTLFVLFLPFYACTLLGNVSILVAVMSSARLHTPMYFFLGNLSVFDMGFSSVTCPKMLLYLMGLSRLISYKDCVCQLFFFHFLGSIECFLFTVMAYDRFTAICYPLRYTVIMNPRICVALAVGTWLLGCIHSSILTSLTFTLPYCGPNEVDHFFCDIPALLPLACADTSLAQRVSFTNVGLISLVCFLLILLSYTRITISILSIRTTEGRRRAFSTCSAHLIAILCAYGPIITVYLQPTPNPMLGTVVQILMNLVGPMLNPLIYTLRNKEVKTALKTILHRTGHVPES
Method in brief: as §1

Measured: odorant receptor agonist call;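 note: active if original authors judged signal statistically different from baseline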

CCCCCC(=O)C(C)C(C)=O (centres undefined)
inactive: all assays above
